B1: tRNA (parent)
chain: GUUCCGUUGGCGUAAUGGUAACGCGUCUCCCUCCUAAGGAGAAGACUGCGGGUUCGAGUCCCGUACGGAACG

Variants of: B1
Experiment: yeast fitness, log relative to wild type (ln ratio); higher = fitter; tRNA-Arg(CCU), competitive growth, 37 C, 1 M NaCl
Method in brief: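 In BY4742 missing the chromosomal gene, a combinatorial tRNA-Arg(CCU) variant library was maintained on a HIS3 centromeric plasmid. Selection ran ~6.5 generations (~26.5 h) in SC-HIS 1M NaCl at 37 °C, following 4 generations in SC-HIS at 30 °C, with three outputs per input and variant counts by 125 bp paired-end Illumina sequencing. Fitness is the natural log of a genotype's generations relative to the wild type's, with generations taken as inverse-variance-weighted, OD-scaled log2 output/input frequency.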

Going from G1A C66A A70U C71U to G1A A70G C71U, the “yeast fitness (ln)” value rises from -0.144 to -0.0244.

Compared with G1A G6U C27U C46U A69G A70U, U2G A43C C66U A69G C71U is lower in “yeast fitness (ln)” value: -0.299 for the first, -0.455 for the second.

Compared with G1A U2C G6A C27U A43C C46U C66U A70G, U2C G6U C27U A43C A69G A70G C71U is lower in “yeast fitness (ln)” value: -0.155 for the first, -0.281 for the second.

Going from U2G G6A C27U C46U A69G to U2C G6U C27U A43C C46U A69G A70G, the “yeast fitness (ln)” value falls from -0.149 to -0.227.

Compared with G1A G6U C66A A70G C71U, G1A U2C G6A C27U C46U C66U C71U is lower in “yeast fitness (ln)” value: -0.0373 for the first, -0.348 for the second.

Going from G1A G6U C27U C46U C66A A70G to G1A U2G C46U C66U C71U, the “yeast fitness (ln)” value rises from -0.233 to -0.117.

Going from G1A C27U A43C C66A A69G A70U to G1A G6U A43C C46U A69G A70U C71U, the “yeast fitness (ln)” value falls from -0.391 to -0.434.

Going from U2C G6A C27U A69G C71U to U2G G6U C27U C46U, the “yeast fitness (ln)” value falls from -0.0988 to -0.1.

Compared with U2G C27U A43C C66U A69G A70G C71U, G1A U2G A43C C46U C66A A70U is higher in “yeast fitness (ln)” value: -0.402 for the first, -0.125 for the second.

Going from G1A U2G A43C C46U C66A A70G to U2C C27U A43C C66A A70G C71U, the “yeast fitness (ln)” value rises from -0.26 to -0.111.

Compared with G1A C66U A69G A70U C71U, G1A U2G C27U C66U A70U C71U is lower in “yeast fitness (ln)” value: -0.364 for the first, -0.365 for the second.

Going from U2C G6U C27U C46U C66U A70U C71U to C27U A43C C46U C66U C71U, the “yeast fitness (ln)” value rises from -0.335 to -0.253.

Compared with U2C G6U A43C C46U, U2G G6U A43C C46U is lower in “yeast fitness (ln)” value: -0.0413 for the first, -0.106 for the second.

First: G6U A43C C46U A69G
Second: U2G C27U A43C C46U A70U C71U
The “yeast fitness (ln)” value of the first is lower: -0.176 for the first, -0.0906 for the second.

First: G6A A69G A70U C71U
Second: U2G G6A A69G
The “yeast fitness (ln)” value of the first is lower: -0.315 for the first, -0.135 for the second.

First: G1A G6U C46U
Second: U2G G6U A43C C46U A70G
The “yeast fitness (ln)” value of the first is higher: -0.0505 for the first, -0.138 for the second.

First: U2G G6U A43C C46U A70U
Second: U2C G6A C66U A69G A70G C71U
The “yeast fitness (ln)” value of the first is lower: -0.337 for the first, -0.0248 for the second.

Going from G6U A43C C46U C66A A69G to U2G A43C C46U C66A A69G A70U C71U, the “yeast fitness (ln)” value falls from 0.0709 to -0.443.

Compared with G6A C66U A69G A70G, G1A U2G G6U A43C C66U A70G C71U is lower in “yeast fitness (ln)” value: -0.0412 for the first, -0.419 for the second.

Compared with U2G C46U C66U A69G A70G C71U, G6U A43C C66U A69G A70G C71U is lower in “yeast fitness (ln)” value: -0.114 for the first, -0.442 for the second.

Compared with U2G C27U C66U A70G, U2G C27U C66U A70U is higher in “yeast fitness (ln)” value: -0.147 for the first, -0.0967 for the second.

First: G6A C27U A43C C66U A70U
Second: G1A U2G G6U C27U A43C C46U C66U A69G C71U
The “yeast fitness (ln)” value of the first is higher: -0.169 for the first, -0.4 for the second.

Compared with A69G A70U, G1A U2C G6A A43C C46U C66U A69G A70G is lower in “yeast fitness (ln)” value: -0.0431 for the first, -0.232 for the second.

Compared with G1A C27U A43C A69G, U2C G6U A43C C46U C66A A69G A70U C71U is lower in “yeast fitness (ln)” value: -0.138 for the first, -0.396 for the second.

Going from G1A U2G G6A C27U C46U A70U to U2C G6U C27U A43C C46U C66A A70U, the “yeast fitness (ln)” value rises from -0.189 to -0.0786.

Going from G1A U2G G6A A43C C46U C66A A70U to C27U A43C C46U A70U C71U, the “yeast fitness (ln)” value rises from -0.191 to -0.093.

Compared with G6A C27U C66U A69G A70U, G1A U2G G6U C27U A43C C46U C66U A69G A70U is lower in “yeast fitness (ln)” value: -0.214 for the first, -0.451 for the second.

Compared with U2G A43C C66A A69G A70U, U2C G6U A43C C46U C66U A69G C71U is lower in “yeast fitness (ln)” value: -0.231 for the first, -0.347 for the second.

Going from G1A U2G G6U C27U A43C C46U A69G C71U to U2C G6U A43C C71U, the “yeast fitness (ln)” value rises from -0.39 to -0.117.

First: U2G G6U A43C C46U A69G A70U
Second: G1A A43C C46U C66U A70U
The “yeast fitness (ln)” value of the first is lower: -0.194 for the first, -0.124 for the second.

Compared with G6A C27U A70G, G6A C66U A69G A70G C71U is lower in “yeast fitness (ln)” value: -0.148 for the first, -0.41 for the second.

Compared with G1A U2G G6A C46U C66U A70G C71U, G1A U2G G6U A43C C46U C66U A69G C71U is higher in “yeast fitness (ln)” value: -0.517 for the first, -0.393 for the second.

Compared with G1A U2C G6A A43C C66U A70U, U2C G6U A43C C66A C71U is lower in “yeast fitness (ln)” value: -0.083 for the first, -0.0984 for the second.

Compared with U2C G6U A43C C66U A70U C71U, G1A U2G G6U C46U C66U A70G C71U is higher in “yeast fitness (ln)” value: -0.531 for the first, -0.216 for the second.

Going from G6A A43C C46U C66A to G1A U2C C27U C46U A70G, the “yeast fitness (ln)” value rises from -0.0495 to -0.0417.

Going from G1A C27U C46U C66U A70U to G1A U2G C46U C66A A70G C71U, the “yeast fitness (ln)” value falls from -0.154 to -0.198.

Compared with U2C G6U C27U A43C C46U C66U A69G A70U C71U, A70G C71U is higher in “yeast fitness (ln)” value: -0.391 for the first, -0.0739 for the second.

First: G6A A43C C46U C66U A69G A70U C71U
Second: G1A U2G G6U C27U A43C C46U A69G A70U C71U
The “yeast fitness (ln)” value of the first is higher: -0.233 for the first, -0.41 for the second.

Going from G1A G6A C27U A70G C71U to G1A C27U A43C C66U A69G A70U C71U, the “yeast fitness (ln)” value falls from -0.332 to -0.505.

Going from G1A U2G C46U A70U to G6A C27U A69G C71U, the “yeast fitness (ln)” value falls from -0.115 to -0.243.

Compared with G1A G6A C27U C46U C66U C71U, G6A C27U A43C C66U A69G A70U is lower in “yeast fitness (ln)” value: -0.0279 for the first, -0.452 for the second.

With C27U C66U A70U the “yeast fitness (ln)” value was -0.0893.
